In ChEMBL document CHEMBL1124765, “Synthesis and biological properties of novel phosphotriesters: a new approach to the introduction of biologically active nucleotides into cells” (J Med Chem, 1990):
≈ marks a conversion by molar mass, not a printed value. Where “and” joins values, the source holds several entries; their conditions need not be identical. Equal values may be shown once.

Assays:
Type in all cases: functional
Human alphaherpesvirus 1 [1] = assay: Evaluated for the minimum inhibitory concentration (MIC) in primary rabbit kidney (PRK) by 50% upon preincubation in medium containing 10% fetal calf serum at 37 degree Centigrade for 24 hr against herpes simplex virus type-1 (HSV-1) with strain McI
How it was run: (§1)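 Compounds were preincubated in medium with 10% fetal calf serum for 24 h at 37 °C before addition to the cells. Confluent primary rabbit kidney monolayers were infected with 100 CCID50 of virus and adsorbed for 1 h. Residual virus was removed and cells were incubated with varying compound concentrations. The endpoint was 50% reduction of cytopathogenicity, read when infected controls reached full CPE.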

Human alphaherpesvirus 1 [2] = assay: Evaluated for the minimum inhibitory concentration (MIC) in primary rabbit kidney (PRK) by 50% against herpes simplex virus type-1 (HSV-1) with strains KOS
How it was run: (§2)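 Confluent primary rabbit kidney cell cultures infected with 100 CCID50 virus; after 1 h adsorption residual virus removed and cells incubated with varying compound concentrations. Cytopathogenicity scored when complete in infected untreated controls; MIC = concentration reducing virus-induced cytopathogenicity by 50%. Compounds tested as such or after preincubation in medium with 10% fetal calf serum, 24 h, 37 °C.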

Human alphaherpesvirus 2 [3] = assay: Evaluated for the minimum inhibitory concentration (MIC) in primary rabbit kidney (PRK) by 50% upon preincubation in medium containing 10% fetal calf serum at 37 degree Celsius for 24 hr against herpes simplex virus type-2 (HSV-2) with strains G; how it was run: as §1
Human alphaherpesvirus 2 [4] = assay: Evaluated for the minimum inhibitory concentration (MIC) in primary rabbit kidney (PRK) by 50% upon preincubation in medium containing 10% fetal calf serum at 37 degree Celsius for 24 hr against herpes simplex virus type-2 (HSV-2) with strains Ly; how it was run: as §1
Mus musculus [5] = assay: Topical treatment of intracutaneous TK- herpes simplex virus type 1 of strain VMW 1837 infection of Nu/nu mice for mean day of appearance of skin lesions and/or paralysis of the hind legs at 1% concentration (v/v in DMSO)
How it was run: (§3)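 Inocula were TK⁻ HSV-1 at 10⁶ CCID50/0.05 mL or HSV-1 KOS at 10^4.7 PFU/0.05 mL. Test formulations in DMSO were applied topically four times daily for 5 days, starting at infection. Skin lesions, hind-leg paralysis and death were recorded daily for 28 (KOS) or 49 (TK⁻) days, with five mice per group.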

Human alphaherpesvirus 1 [6] = assay: Evaluated for the minimum inhibitory concentration (MIC) in primary rabbit kidney (PRK) by 50% upon pre-incubation in medium containing 10% fetal calf serum at 37 degree Centigrade for 24 hr against herpes simplex virus type-1 (HSV-1) with strainKOS; how it was run: as §1
Human alphaherpesvirus 1 [7] = assay: Evaluated for the minimum inhibitory concentration (MIC) in primary rabbit kidney (PRK) by 50% against herpes simplex virus type-1 (HSV-1) with strains F; how it was run: as §2
Human alphaherpesvirus 1 [8] = assay: Evaluated for the minimum inhibitory concentration (MIC) in primary rabbit kidney (PRK) by 50% against TK- herpes simplex virus type 1 (TK- HSV-1) with strain VMW 1837.
How it was run: (§4)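 Confluent primary rabbit kidney cell monolayers were infected with 100 CCID50 of virus. After 1 h adsorption, residual virus was removed and cells were incubated with serial compound concentrations. Cytopathogenicity was scored once it reached completion in untreated infected controls. The endpoint was the concentration reducing virus-induced cytopathogenicity by 50%.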

Human alphaherpesvirus 2 [9] = assay: Evaluated for the minimum inhibitory concentration (MIC) in primary rabbit kidney (PRK) by 50% against herpes simplex virus type-2 (HSV-2) with strains G; how it was run: as §4
Human alphaherpesvirus 2 [10] = assay: Evaluated for the minimum inhibitory concentration (MIC) in primary rabbit kidney (PRK) by 50% against herpes simplex virus type-2 (HSV-2) with strains Lyons; how it was run: as §2
Vaccinia virus [11] = assay: Evaluated for the minimum inhibitory concentration (MIC) in primary rabbit kidney (PRK) by 50% upon pre-incubation in medium containing 10% fetal calf serum at 37 degree Centigrade for 24 hr against Vaccinia virus; settings: Orthopoxvirus vaccinia; how it was run: as §1
[12] = test system: Vesicular stomatitis virus; assay: Evaluated for the minimum inhibitory concentration (MIC) in primary rabbit kidney (PRK) by 50% against Vesicular stomatitis virus; how it was run: as §4
Human alphaherpesvirus 1 [13] = assay: Evaluated for the minimum inhibitory concentration (MIC) in primary rabbit kidney (PRK) by 50% upon preincubation in medium containing 10% fetal calf serum at 37 degree Celsius for 24 hr against herpes simplex virus type-1 (HSV-1) with strainF; how it was run: as §1
[14] = test system: Vesicular stomatitis virus; assay: Evaluated for the minimum inhibitory concentration (MIC) in primary rabbit kidney (PRK) by 50% upon pre-incubation in medium containing 10% fetal calf serum at 37 degree Centigrade for 24 hr against Vesicular stomatitis virus; how it was run: as §1
Vaccinia virus [15] = assay: Evaluated for the minimum inhibitory concentration (MIC) in primary rabbit kidney (PRK) by 50% against Vaccinia virus; settings: Orthopoxvirus vaccinia; how it was run: as §4
Human alphaherpesvirus 2 [16] = assay: Evaluated for the minimum inhibitory concentration (MIC) in primary rabbit kidney (PRK) by 50% upon preincubation in medium containing 10% fetal calf serum at 37 degree Centigrade for 24 hr against herpes simplex virus type-2 (HSV-2) with strains 19; how it was run: as §1
Human alphaherpesvirus 2 [17] = assay: Evaluated for the minimum inhibitory concentration (MIC) in primary rabbit kidney (PRK) by 50% against herpes simplex virus type-2 (HSV-2) with strains 196; how it was run: as §2
Oryctolagus cuniculus [18] = species: Oryctolagus cuniculus; assay: Evaluated for the minimum cytotoxic concentration (MCC) upon preincubation of rabbit kidney cells in medium containing 10% fetal calf serum at 37 degree Celsius for 24 hr; settings: Oryctolagus cuniculus, kidney; read-out: MCC
How it was run: (§5)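 Primary rabbit kidney cell cultures were exposed to compounds, some preincubated 24 h at 37 °C in medium with 10% fetal calf serum. The minimum cytotoxic concentration was the level causing a microscopically detectable change in normal cell morphology.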

Human alphaherpesvirus 1 [19] = assay: Evaluated for the minimum inhibitory concentration (MIC) in primary rabbit kidney (PRK) by 50% against TK- herpes simplex virus type 1 (TK- HSV-1) with strain B2006; how it was run: as §4
Human alphaherpesvirus 1 [20] = assay: Evaluated for the minimum inhibitory concentration (MIC) in primary rabbit kidney (PRK) by 50% against herpes simplex virus type-1 (HSV-1) with strains McIntyre; how it was run: as §2
Human alphaherpesvirus 1 [21] = assay: Evaluated for the minimum inhibitory concentration (MIC) in primary rabbit kidney (PRK) by 50% upon preincubation in medium containing 10% fetal calf serum at 37 degree Centigrade for 24 hr against TK- herpes simplex virus type 1 (TK- HSV-1) with st; how it was run: as §1
Oryctolagus cuniculus [22] = species: Oryctolagus cuniculus; assay: Evaluated for the minimum cytotoxic concentration (MCC) upon preincubation of rabbit kidney cells; how it was run: as §5
Human alphaherpesvirus 1 [23] = assay: Evaluated for the minimum inhibitory concentration (MIC) in primary rabbit kidney (PRK) by 50% upon pre-incubation in medium containing 10% fetal calf serum at 37 degree Centigrade for 24 hr against TK- herpes simplex virus type 1 (TK- HSV-1) with st; how it was run: as §1
Mus musculus [24] = assay: Topical treatment of intracutaneous TK- herpes simplex virus type 1 of strain VMW 1837 infection of Nu/nu mice for mean day of appearance of skin lesions and/or paralysis of the hind legs at 0.3% concentration (v/v in DMSO); how it was run: as §3
Mus musculus [25] = assay: Topical treatment of intracutaneous TK- herpes simplex virus type 1 of strain VMW 1837 infection of Nu/nu mice for mean day of appearance of skin lesions and/or paralysis of the hind legs at 3% concentration (v/v in DMSO); how it was run: as §3
Mus musculus [26] = species: Mus musculus; assay: Mean time survival (MTS) of the mice at the end of 28 or 49 days.; how it was run: as §3

`CS(=O)(=O)c1ccc(OP(=O)(OC[C@H]2O[C@@H](n3cc(/C=C/Br)c(=O)[nH]c3=O)C[C@@H]2O)OC[C@H]2O[C@@H](n3cc(/C=C/Br)c(=O)[nH]c3=O)C[C@@H]2O)cc1` gave an MIC (Human alphaherpesvirus 1 [1]) of 0.7 µg/mL (≈ 0.793 µM), an MIC (Human alphaherpesvirus 1 [2]) of 2 µg/mL (≈ 2.27 µM) and an MIC (Human alphaherpesvirus 2 [3]) of 150 µg/mL (≈ 170 µM). For the same molecule, the MIC (Human alphaherpesvirus 2 [4]) was 200 µg/mL (≈ 227 µM), the “Mean day appearance of lesions” value (Mus musculus [5]) was 10.4 and the MIC (Human alphaherpesvirus 1 [6]) was 0.2 µg/mL (≈ 0.227 µM). It also gave an MIC (Human alphaherpesvirus 1 [7]) of 2 µg/mL (≈ 2.27 µM), an MIC (Human alphaherpesvirus 1 [8]) of over 400 µg/mL and an MIC (Human alphaherpesvirus 2 [9]) of over 200 µg/mL. For the same molecule, the MIC (Human alphaherpesvirus 2 [10]) was over 400 µg/mL, the MIC (Vaccinia virus [11]) was 70 µg/mL (≈ 79.3 µM) and the MIC [12] was over 400 µg/mL. It also gave an MIC (Human alphaherpesvirus 1 [13]) of 0.2 µg/mL (≈ 0.227 µM), an MIC [14] of over 400 µg/mL and an MIC (Vaccinia virus [15]) of over 400 µg/mL. It also gave an MIC (Human alphaherpesvirus 2 [16]) of over 400 µg/mL, an MIC (Human alphaherpesvirus 2 [17]) of over 400 µg/mL and an MCC (Oryctolagus cuniculus [18]) of over 400 µg/mL. It also gave an MIC (Human alphaherpesvirus 1 [19]) of over 400 µg/mL, an MIC (Human alphaherpesvirus 1 [20]) of 2 µg/mL (≈ 2.27 µM) and an MIC (Human alphaherpesvirus 1 [21]) of over 400 µg/mL. The MCC (Oryctolagus cuniculus [22]) was over 400 µg/mL, the MIC (Human alphaherpesvirus 1 [23]) was 300 µg/mL (≈ 340 µM) and the “Mean day appearance of lesions” value (Mus musculus [24]) was 16.7. For the same molecule, the “Mean day appearance of lesions” value (Mus musculus [25]) was 9.7 and the MTS (Mus musculus [26]) was 15 days and 24.2 days and 37.8 days.
